Assay outcomes as filed in PubChem.
NPY-Y1 antag: NPY-Y1 receptor antagonists, primary screen, cell-based; Neuropeptide Y receptor type 1 (Homo sapiens), P25929; inhibition, % at 3.6 µM; hit rate 1% among 200,000; HEK293-CNG Y1 cells, membrane potential fluorescence; NPY at EC95, then isoproterenol;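 active = inhibition above the campaign mean inhibition of all tested compounds plus 3 SD, cut at about 20% in these data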;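 note: 0% = DMSO wells given NPY plus isoproterenol and 100% = isoproterenol alone without NPY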
Target sequence (P25929 whole entry, looked up): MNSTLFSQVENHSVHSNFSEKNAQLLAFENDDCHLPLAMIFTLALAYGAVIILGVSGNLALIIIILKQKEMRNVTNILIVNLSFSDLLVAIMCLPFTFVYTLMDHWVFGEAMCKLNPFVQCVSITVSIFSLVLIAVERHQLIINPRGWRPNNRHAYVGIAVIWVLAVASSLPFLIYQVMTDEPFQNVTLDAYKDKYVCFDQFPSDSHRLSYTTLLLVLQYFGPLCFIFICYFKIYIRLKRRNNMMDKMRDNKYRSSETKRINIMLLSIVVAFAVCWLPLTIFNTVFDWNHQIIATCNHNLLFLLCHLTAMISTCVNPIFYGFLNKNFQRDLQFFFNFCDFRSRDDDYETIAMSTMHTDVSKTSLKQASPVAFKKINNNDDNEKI
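Material: HEK293 cells with Y1 receptor plus CNG channel; times: compound incubation 1 h at room temperature, readout 45 min post-stimulation; signal: fluorescence, membrane potential probe; read-out basis: fluorescence ratio normalized to % inhibition between controls; benchmarks: full-block control isoproterenol-only wells, zero-block control NPY plus isoproterenol wells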
NPY2 pot ag: NPY-Y2 potentiators or agonists, primary screen, cell-based. Neuropeptide Y receptor type 2 (Homo sapiens), P49146. cells expressing NPY-Y2, potentiator/agonist read-out. activation, % at 3.6 µM. hit rate 0.45% among 220,000; in the data active = activation above about 27%;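 note: cells stimulated with NPY near EC25 plus isoproterenol at EC100; 0% = vehicle plus submaximal agonist and 100% = vehicle plus saturating agonist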
NPY Y2 blocker: NPY-Y2 receptor antagonists, primary screen, cell-based; hit rate 0.99% among 140,000; inhibition, % at 2.7 µM; NPY-Y2 expressing cells, antagonist mode; Neuropeptide Y receptor type 2 (Homo sapiens), P49146; in the data active = inhibition above about 17%;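 note: 0% = vehicle with agonist challenge and 100% = reference antagonist with challenge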
NPY1 pot ag: NPY-Y1 receptor potentiators or agonists, primary screen, cell-based; hit rate 0.37% among 220,000; Neuropeptide Y receptor type 1 (Homo sapiens), P25929; NPY-Y1 expressing cells, potentiator/agonist activation; activation, % at 3.6 µM; in the data active = activation above about 33%, passing the limit was not always enough;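 note: cells stimulated with NPY at EC10 then isoproterenol at EC100; 0% = low agonist plus stimulus and 100% = saturating agonist plus stimulus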
EP2 antag: human EP2 receptor antagonists, primary screen, TR-FRET cAMP, C6 glioma cells; Prostaglandin E2 receptor EP2 subtype (Homo sapiens), P43116; C6 glioma cells expressing human EP2; cells stimulated with saturating PGE2; inhibition, % at 25 µM; hit rate 0.52% among 260,000; AID 1422, 2008;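 active = percent inhibition above 40 after rounding to a whole number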;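 note: rat C6 glioma host cells with rolipram phosphodiesterase inhibitor present; the protocol text gives 20 µM as final concentration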
EP2 mod: EP2 receptor modulators, cAMP readout, primary screen, cell-based, HTRF cAMP, PGE2 stimulation | EP2-expressing cells, cAMP HTRF FRET, PGE2 co-stimulation | hit rate 0.83% among 260,000 | induction, % at 25 µM | AID 940, 2007 | Prostaglandin E2 receptor EP2 subtype (Homo sapiens), P43116;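 active = compounds whose cAMP rise, as percent of the full-agonist control response, exceeds 60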;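 note: rat C6 glioma line stably carrying human EP2 under a CMV promoter; the protocol text gives 20 µM as final concentration; 100% = response of wells given 1 µM PGE2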
Numbers without * were called inactive; nt = no result given; ! = not confirmed by another sample. Most compounds without a hit are left out; they make up all but 2.8% or so of the library.

SMILES	NPY-Y1 antag	NPY2 pot ag	NPY Y2 blocker	NPY1 pot ag	EP2 antag	EP2 mod
COCCNC(=O)C(C)Sc1nc(-c2ccccc2)cc(C(F)(F)F)n1 (configuration not stated)	nt	nt	nt	nt	4	-105
CCOc1ccc2c(c1)sc(N)[n+]2Cc1cc(C)cc2cccnc12	52*	-13	42*	-69	5	46
CC(C)(C)n1nnnc1C(c1ccc(Cl)cc1)N(Cc1cccnc1)Cc1ccco1 (configuration not stated)	25*	-14	28*	-23	11	-20
CN1C(=O)C2(C(C#N)=C(N)Oc3n[nH]c(-c4ccc(Cl)cc4)c32)c2ccccc21 (configuration not stated)	-9	43*	-1	40*	23	26
CC(=O)NCC1COc2ccccc2O1 (configuration not stated)	nt	-1	nt	2	54*!	-5
COc1ccc2c(c1OC)C(=O)O[C@@H]2[C@H]1c2c(cc3c(c2OC)OCO3)CCN1C	-1	4	1	-24	10	61*!
C=C(C)C1Cc2c(C)nn(-c3ccccc3)c2C1 (configuration not stated)	-6	17	6	3	11	61*
Cc1ccc2nc(NC(=O)c3cc(-c4ccco4)nc4ccccc34)sc2c1	54*	-121	56*	-146	8	-6
CC[n+]1c(/C=C/c2ccc(N(C)C)cc2)ccc2ccccc21	-1	28	6	-4	66*	-49
O=C(c1ccc(Cl)cc1)N1CCn2c1nc1ccccc12	1	-10	nt	-6	97*	-14
CCOc1ccc(NC(=O)Cn2sc3nc(C)cc(C)c3c2=O)cc1	nt	6	nt	2	122*	-41
c1ccc(Cn2c(-c3cncs3)nc3ccccc32)cc1	0	5	7	0	3	32
O=c1[nH]c(/C=C/c2cccnc2)c([N+](=O)[O-])c(=O)[nH]1	-8	26	nt	16	2	25
O=c1c2ccccc2c2ccccc2c(=O)n1-c1cc2c3ccccc3ccc2c2ccccc12	nt	nt	nt	nt	49*	18
COc1cccc(C(=O)NCc2cn3ccsc3n2)c1	-10	98*	-1	72*	9	-11
COc1ccc(OCC(=O)N2CCN(c3cccc(C(F)(F)F)c3)CC2)cc1	2	100*	10	72*	6	-43
CNC(=O)c1csc(-c2ccc(Cl)cc2)n1	-3	11	nt	8	8	10
O=C(C1=C(O)C(=O)N(Cc2ccco2)C1c1cccnc1)c1cc2ccccc2o1 (configuration not stated)	-4	17	6	17	47*	53
CCOC(=O)c1cnc2ccc(C(=O)OC)cc2c1Nc1ccc2c(c1)OCCO2	2	-7	2	-9	15	45
Cc1ccc(/C(N)=N/OC(=O)COc2ccccc2Cl)cc1	2	4	9	-8	10	29
COc1cccc(CNC(=O)Cc2c(C(=O)O)[nH]c3ccccc23)c1	-1	5	2	4	6	10
Cn1c(SCC(=O)O)nnc1-c1ccc2c(c1)OCO2	nt	nt	nt	nt	4	-17
CC(=O)Nc1nonc1-c1nc2ccccc2n1CCC(C)C	43*	-17	18*	-72	nt	56
Clc1ccc(C2=NN(c3ccccc3)C(c3ccco3)C2)cc1 (configuration not stated)	nt	13	nt	3	11	25
O=C(O)C1CC1c1ccc(Br)cc1 (configuration not stated)	31*	-35	15	-42	14	23
SMILES	NPY-Y1 antag	NPY2 pot ag	NPY Y2 blocker	NPY1 pot ag	EP2 antag	EP2 mod
CCOC(=O)c1cc(-c2ccccc2)nc2c1c(C)nn2-c1ccccn1	49*	-24	60*	-68	8	3
O=C(Nc1ncc2c(n1)-c1ccccc1CC2)c1cccc(Cl)c1	34*	-31	25*	-43	nt	-38
O=C(CSc1nc2ccccc2[nH]1)NCCOc1ccc(Cl)cc1	nt	nt	nt	nt	6	-95
CN(C)CCN(Cc1ccccc1)c1ccnc(N(C)C)c1C#N	8	-7	4	2	nt	21
CC(C)Oc1ccccc1Cn1c(=O)sc2ccccc21	nt	nt	nt	nt	9	83*
COC(=O)Nc1nc(C)c(C(=O)c2ccccc2)s1	9	-2	4	-9	1	8
Cc1nn(C)c2ncc(C(N)=O)c(Oc3cccnc3)c12	nt	10	nt	20	18	18
O=C(COc1ccc([N+](=O)[O-])cc1)N(Cc1ccccc1)Cc1ccccc1	21*	-8	23*	-16	5	24
Cc1ccc(CN2C(=O)C(C)Oc3ccc(C)cc32)cc1 (configuration not stated)	nt	nt	nt	nt	9	83*
O=C(/C=C/c1ccccc1)NC1CC2CCCC(C1)N2Cc1cccs1 (configuration not stated)	nt	nt	nt	nt	49*	-97
CCNc1nc(OC)nc(N(C)C#N)n1	nt	nt	nt	nt	13	-11
CCOC(=O)c1cc(-c2ccccc2)sc1NC(=O)c1ccc(OC)cc1	0	26	-4	16	2	34
CCc1cccc(N(C(=O)c2csnn2)C(C(=O)NC2CCCC2)c2ccc(C)o2)c1 (configuration not stated)	nt	nt	nt	nt	12	1
Nc1nc(N)c(-c2cccc(C(F)(F)F)c2)c(Cc2cccc(C(F)(F)F)c2)n1	nt	nt	nt	nt	62*	-44
COc1cccc(NC(=O)CCN2CCCCC2)c1	nt	nt	nt	nt	15	15
CCCSc1nnc(NC(=O)c2sc3nc(-c4cccs4)ccc3c2N)s1	-2	5	2	-2	8	-34
CC(=O)Oc1ccc(C(c2ccc(OC(C)=O)cc2)c2ccccn2)cc1	102*	-28	108*	-125	11	6
C=CCNc1ncc(C2(c3ccccc3)CCCC2)s1	nt	nt	nt	nt	2	-16
O=C(CSc1nc2ccccc2cc1Cc1ccccc1)Nc1nccs1	nt	nt	nt	nt	18	64*
COc1ccc(CCNC(=O)c2cnn(-c3ccc(C)c(C)c3)c2NC(=O)c2ccco2)cc1OC	-2	-8	-1	-9	7	44
CNc1ncc(CN(Cc2ccc(F)cc2)C2CC(C)(C)NC(C)(C)C2)cn1	nt	nt	nt	nt	7	-49
O=C(CSc1ccc2c(c1)OCCO2)Nc1ncc(Cl)cc1Cl	12	-23	8	-8	5	-29
CCc1nc2ccc(NC(=O)c3cnc(C(C)(C)C)nc3)cc2[nH]1	nt	nt	nt	nt	4	-2
O=[N+]([O-])c1ccc(N2CCN(S(=O)(=O)c3ccccc3)CC2)c2cccnc12	-4	-4	nt	10	6	-18
CCn1cc(C(=O)N2CCC(c3nc(C)ncc3-c3ccncc3)CC2)cn1	nt	nt	nt	nt	nt	-11
O=C(CNS(=O)(=O)c1cccc(Cl)c1)Nc1ccc(-c2nc3ccccc3s2)cc1	-7	-1	-2	29	4	6
CCN(CC)CC(O)COc1ccccc1C(=O)CCc1ccccc1 (configuration not stated)	3	39*	8	51*	4	nt
CCN(CC)CCNC(=O)Cn1ncc2c3oc(C)cc3n(C(C)C)c2c1=O	nt	nt	nt	nt	nt	-13
